Laboratory results: ChEMBL document CHEMBL3861977, “Effects of Oleanane-Type Triterpene Saponins from the Leaves of Eleutherococcus senticosus in an Axonal Outgrowth Assay” (J Nat Prod, 2016)
Calls of active or inactive are those of the source. The rule behind the calls is not given here.

tested on: Cortical neurone; assay: Inhibition of amyloid beta (25 to 35)-induced neuronal degeneration in ddY mouse embryo cortical neurons assessed as restoration of axonal outgrowth by measuring length of phosphorylated neurofilament-H-positive neurites at 10 uM treated 3 days post amyloid beta (25 to 35) stimulation measured after 4 days by fluorescent microscopic analysis; assay type: functional
Outline: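 Cortical neurons from E14 ddY mouse embryos, plated on poly-D-lysine (5 μg/mL) in neurobasal medium with 12% horse serum, switched to 2% B-27 medium 3−12 h later, 37 °C, 10% CO2. Day 3: 10 μM Aβ25−35 (pre-aggregated 4 days at 37 °C) for 3 days. Then Aβ removed; 10 μM isolate, 0.1% DMSO vehicle or NGF 10 ng/mL for 4 days. Fixed in 4% PFA, stained for pNF-H and DAPI, pNF-H-positive neurite length measured; 10−79 photos per treatment, Dunnett's test.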

Row | Structure (SMILES) | inhibition
1 | C=C1CC[C@]2(C(=O)O[C@@H]3O[C@H](CO[C@@H]4O[C@H](COC(C)=O)[C@@H](O[C@@H]5O[C@@H](C)[C@H](O)[C@@H](O)[C@H]5O)[C@H](O)[C@H]4O)[C@@H](O)[C@H](O)[C@H]3O)CC[C@]3(C)C(=CC[C@@H]4[C@@]5(C)CC[C@H](O[C@@H]6OC[C@H](O)[C@H](O)[C@H]6O[C@@H]6O[C@@H](C)[C@H](O)[C@@H](O)[C@H]6O)C(C)(C)[C@@H]5CC[C@]43C)[C@@H]2C1 | Active
2 | C[C@@H]1O[C@@H](O[C@H]2[C@H](O)[C@@H](O)[C@H](OC[C@H]3O[C@@H](OC(=O)[C@]45CC[C@@](C)(C=O)C[C@H]4C4=CC[C@@H]6[C@@]7(C)CC[C@H](O[C@@H]8OC[C@H](O)[C@H](O)[C@H]8O)C(C)(C)[C@@H]7CC[C@@]6(C)[C@]4(C)CC5)[C@H](O)[C@@H](O)[C@@H]3O)O[C@@H]2CO)[C@H](O)[C@H](O)[C@H]1O | Active
3 | C=C1CC[C@]2(C(=O)O[C@@H]3O[C@H](CO[C@@H]4O[C@H](COC(C)=O)[C@@H](O[C@@H]5O[C@@H](C)[C@H](O)[C@@H](O)[C@H]5O)[C@H](O)[C@H]4O)[C@@H](O)[C@H](O)[C@H]3O)CC[C@]3(C)C(=CC[C@@H]4[C@@]5(C)CC[C@H](O[C@@H]6OC[C@H](O)[C@H](O)[C@H]6O[C@@H]6O[C@H](CO)[C@@H](O)[C@H](O)[C@H]6O)C(C)(C)[C@@H]5CC[C@]43C)[C@@H]2C1 | Active
4 | C[C@@H]1O[C@@H](O[C@H]2[C@H](O)[C@@H](O)[C@H](OC[C@H]3O[C@@H](OC(=O)[C@]45CCC(C)(C)C[C@H]4C4=CC[C@@H]6[C@@]7(C)CC[C@H](O[C@@H]8OC[C@H](O)[C@H](O[C@@H]9O[C@H](CO)[C@@H](O)[C@H](O)[C@H]9O)[C@H]8O)C(C)(C)[C@@H]7CC[C@@]6(C)[C@]4(C)C[C@@H]5O)[C@H](O)[C@@H](O)[C@@H]3O)O[C@@H]2CO)[C@H](O)[C@H](O)[C@H]1O | Active
5 | C[C@@H]1O[C@@H](O[C@H]2[C@H](O[C@H]3CC[C@]4(C)[C@H]5CC=C6[C@@H]7CC(C)(C)CC[C@]7(C(=O)O[C@@H]7O[C@H](CO[C@@H]8O[C@H](CO)[C@@H](O[C@@H]9O[C@@H](C)[C@H](O)[C@@H](O)[C@H]9O)[C@H](O)[C@H]8O)[C@@H](O)[C@H](O)[C@H]7O)CC[C@@]6(C)[C@]5(C)CC[C@H]4C3(C)C)OC[C@H](O)[C@@H]2O)[C@H](O)[C@H](O)[C@H]1O | Active
6 | CC(=O)OC[C@H]1O[C@@H](OC[C@H]2O[C@@H](OC(=O)[C@]34CCC(C)(C)C[C@H]3C3=CC[C@@H]5[C@@]6(C)CC[C@H](O[C@@H]7OC[C@H](O)[C@H](O)[C@H]7O[C@@H]7O[C@H](CO)[C@@H](O)[C@H](O)[C@H]7O)C(C)(C)[C@@H]6CC[C@@]5(C)[C@]3(C)CC4)[C@H](O)[C@@H](O)[C@@H]2O)[C@H](O)[C@@H](O)[C@@H]1O[C@@H]1O[C@@H](C)[C@H](O)[C@@H](O)[C@H]1O | Active
7 | CC(=O)OC[C@H]1O[C@@H](OC[C@H]2O[C@@H](OC(=O)[C@]34CC[C@@](C)(C=O)C[C@H]3C3=CC[C@@H]5[C@@]6(C)CC[C@H](O[C@@H]7OC[C@H](O)[C@H](O)[C@H]7O[C@@H]7O[C@@H](C)[C@H](O)[C@@H](O)[C@H]7O)C(C)(C)[C@@H]6CC[C@@]5(C)[C@]3(C)CC4)[C@H](O)[C@@H](O)[C@@H]2O)[C@H](O)[C@@H](O)[C@@H]1O[C@@H]1O[C@@H](C)[C@H](O)[C@@H](O)[C@H]1O | Active
8 | CC(=O)OC[C@H]1O[C@@H](OC[C@H]2O[C@@H](OC(=O)[C@]34CCC(C)(C)C[C@H]3C3=CC[C@@H]5[C@@]6(C)CC[C@H](O[C@@H]7OC[C@H](O)[C@H](O)[C@H]7O[C@@H]7O[C@@H](C)[C@H](O)[C@@H](O)[C@H]7O)C(C)(C)[C@@H]6CC[C@@]5(C)[C@]3(C)CC4)[C@H](O)[C@@H](O)[C@@H]2O)[C@H](O)[C@@H](O)[C@@H]1O[C@@H]1O[C@@H](C)[C@H](O)[C@@H](O)[C@H]1O | Active
9 | C[C@@H]1O[C@@H](O[C@H]2[C@H](O[C@H]3CC[C@]4(C)[C@H]5CC=C6[C@@H]7C[C@](C)(C=O)CC[C@]7(C(=O)O[C@@H]7O[C@H](CO[C@@H]8O[C@H](CO)[C@@H](O[C@@H]9O[C@@H](C)[C@H](O)[C@@H](O)[C@H]9O)[C@H](O)[C@H]8O)[C@@H](O)[C@H](O)[C@H]7O)CC[C@@]6(C)[C@]5(C)CC[C@H]4C3(C)C)OC[C@H](O)[C@@H]2O)[C@H](O)[C@H](O)[C@H]1O | Active
10 | CC(=O)OC[C@H]1O[C@@H](OC[C@H]2O[C@@H](OC(=O)[C@]34CC[C@@](C)(CO)C[C@H]3C3=CC[C@@H]5[C@@]6(C)CC[C@H](O[C@@H]7OC[C@H](O)[C@H](O)[C@H]7O[C@@H]7O[C@@H](C)[C@H](O)[C@@H](O)[C@H]7O)C(C)(C)[C@@H]6CC[C@@]5(C)[C@]3(C)CC4)[C@H](O)[C@@H](O)[C@@H]2O)[C@H](O)[C@@H](O)[C@@H]1O[C@@H]1O[C@@H](C)[C@H](O)[C@@H](O)[C@H]1O | Active
11 | C[C@@H]1O[C@@H](O[C@H]2[C@H](O[C@H]3CC[C@@]4(C)[C@@H](CC[C@]5(C)[C@@H]4CC=C4[C@@H]6CC(C)(C)CC[C@]6(C(=O)O[C@@H]6O[C@H](CO[C@@H]7O[C@H](CO)[C@@H](O[C@@H]8O[C@@H](C)[C@H](O)[C@@H](O)[C@H]8O)[C@H](O)[C@H]7O)[C@@H](O)[C@H](O)[C@H]6O)CC[C@]45C)[C@]3(C)CO)OC[C@H](O)[C@@H]2O)[C@H](O)[C@H](O)[C@H]1O | Active
12 | CC(=O)OC[C@H]1O[C@@H](OC[C@H]2O[C@@H](OC(=O)[C@]34CC[C@@](C)(C(=O)O)C[C@H]3C3=CC[C@@H]5[C@@]6(C)CC[C@H](O[C@@H]7OC[C@H](O)[C@H](O)[C@H]7O[C@@H]7O[C@@H](C)[C@H](O)[C@@H](O)[C@H]7O)C(C)(C)[C@@H]6CC[C@@]5(C)[C@]3(C)CC4)[C@H](O)[C@@H](O)[C@@H]2O)[C@H](O)[C@@H](O)[C@@H]1O[C@@H]1O[C@@H](C)[C@H](O)[C@@H](O)[C@H]1O | Active
13 | C=C1CC[C@]2(C(=O)O[C@@H]3O[C@H](CO[C@@H]4O[C@H](CO)[C@@H](O[C@@H]5O[C@@H](C)[C@H](O)[C@@H](O)[C@H]5O)[C@H](O)[C@H]4O)[C@@H](O)[C@H](O)[C@H]3O)CC[C@]3(C)C(=CC[C@@H]4[C@@]5(C)CC[C@H](O[C@@H]6OC[C@H](O)[C@H](O)[C@H]6O[C@@H]6O[C@@H](C)[C@H](O)[C@@H](O)[C@H]6O)C(C)(C)[C@@H]5CC[C@]43C)[C@@H]2C1 | Active
14 | C=C1CC[C@]2(C(=O)O[C@@H]3O[C@H](CO[C@@H]4O[C@H](COC(C)=O)[C@@H](O[C@@H]5O[C@@H](C)[C@H](O)[C@@H](O)[C@H]5O)[C@H](O)[C@H]4O)[C@@H](O)[C@H](O)[C@H]3O)CC[C@]3(C)C(=CC[C@@H]4[C@@]5(C)CC[C@H](O[C@@H]6OC[C@H](O)[C@H](O)[C@H]6O)C(C)(C)[C@@H]5CC[C@]43C)[C@@H]2C1 | Active
15 | C[C@@H]1O[C@@H](O[C@H]2[C@H](O)[C@@H](O)[C@H](OC[C@H]3O[C@@H](OC(=O)[C@]45CCC(C)(C)C[C@H]4C4=CC[C@@H]6[C@@]7(C)CC[C@H](O[C@@H]8OC[C@H](O)[C@H](O)[C@H]8O)C(C)(C)[C@@H]7CC[C@@]6(C)[C@]4(C)CC5)[C@H](O)[C@@H](O)[C@@H]3O)O[C@@H]2CO)[C@H](O)[C@H](O)[C@H]1O | Active
16 | CC(=O)OC[C@H]1O[C@@H](OC[C@H]2O[C@@H](OC(=O)[C@]34CC[C@@](C)(C(=O)O)C[C@H]3C3=CC[C@@H]5[C@@]6(C)CC[C@H](O[C@@H]7OC[C@H](O)[C@H](O)[C@H]7O)C(C)(C)[C@@H]6CC[C@@]5(C)[C@]3(C)CC4)[C@H](O)[C@@H](O)[C@@H]2O)[C@H](O)[C@@H](O)[C@@H]1O[C@@H]1O[C@@H](C)[C@H](O)[C@@H](O)[C@H]1O | Active
